Results reported in ChEMBL document CHEMBL5674881, “The therapeutic properties of resminostat for hepatocellular carcinoma” (2018).
Active and inactive are the calls of the source. No cut-off for these calls is given here.

Experiments:
Hep 3B2 [1] = test: Anti-proliferative activity against human Hep3B cells assessed as reduction in cell viability at7 nM incubated for 24 hrs by Fluoro Fire-Blue ProViaTox assay; type: functional, cell-based; settings: dose 7.0 nM
Hep 3B2 [2] = test: Anti-proliferative activity against human Hep3B cells assessed as reduction in cell viability at 1 uM incubated for 24 hrs by Fluoro Fire-Blue ProViaTox assay; type: functional, cell-based
Hep 3B2 [3] = test: Anti-proliferative activity against human Hep3B cells assessed as reduction in cell viability at 20 uM incubated for 24 hrs by Fluoro Fire-Blue ProViaTox assay; type: functional, cell-based
Hep 3B2 [4] = test: Anti-proliferative activity against human Hep3B cells assessed as reduction in cell viability at 50 nM measured after 24 hrs by Fluoro Fire-Blue ProViaTox assay; type: functional, cell-based
Hep 3B2 [5] = test: Antiinflammatory activity against human Hep3B cells assessed as reduction in p65 RNA expression level at 50 nM incubated for 24 hrs in presence of SGBS CM by qRT-PCR analysis; type: functional, cell-based
Procedure, shortened: (§1)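 Hep3B treated 24 h with 17-AAG 50 nM, alone, with 30% SGBS conditioned medium, or with resminostat 80 nM. p65 RNA measured by RT-PCR. Nuclear p65 protein measured by transcription-factor ELISA: nuclear extract bound to NFκB consensus-duplex plate for 1 h at room temperature, then anti-p65 and HRP secondary antibodies, then chemiluminescence read. n = 3.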

Hep 3B2 [6] = test: Antiinflammatory activity against human Hep3B cells assessed as reduction in resminostat-induced p65 RNA expression level at 50 nM incubated for 24 hrs by qRT-PCR analysis relative to control; type: functional; set-up: scale not given: the % may be the effect or the level left; procedure, shortened: as §1
Hep 3B2 [7] = test: Antiinflammatory activity against human Hep3B cells assessed as reduction in nuclear protein expression level of p65 […] at 50 nM incubated for 24 hrs in presence of SGBS CM by […] analysis; type: functional, cell-based; procedure, shortened: as §1
Hep 3B2 [8] = test: Antiinflammatory activity against human Hep3B cells assessed as reduction in nuclear protein expression level of p65 […] at 50 nM incubated for 24 hrs by […] analysis; type: functional, cell-based; procedure, shortened: as §1
Hep 3B2 [9] = test: Downregulation of HDAC1 expression in human Hep3B cells at 50 nM incubated for 24 hrs by qRT-PCR analysis; type: functional, cell-based
Hep 3B2 [10] = test: Downregulation of HDAC2 expression in human Hep3B cells at 50 nM incubated for 24 hrs by qRT-PCR analysis; type: functional, cell-based

Compound: CCCc1cc(C)[nH]c(=O)c1CNC(=O)c1cc(-c2ccnc(N3CCN(C)CC3)c2)cc2c1cnn2C(C)C
- Activity (Hep 3B2 [1]): Active

Compound: COc1cccc2c1C(=O)c1c(O)c3c(c(O)c1C2=O)C[C@@](O)(C(=O)CO)C[C@@H]3O[C@H]1C[C@H](N)[C@H](O)[C@H](C)O1
- Activity (Hep 3B2 [2]): Active

Compound: Nc1nccc2c1ncn2[C@@H]1C=C(CO)[C@@H](O)[C@H]1O
- Activity (Hep 3B2 [3]): Active

Compound: C=CCNC1=C2C[C@@H](C)C[C@H](OC)[C@H](O)[C@@H](C)/C=C(\C)[C@H](OC(N)=O)[C@@H](OC)/C=C\C=C(/C)C(=O)NC(=CC1=O)C2=O [TANESPIMYCIN]
- Activity (Hep 3B2 [4]): Active
- Activity (Hep 3B2 [5]): Active
- Activity (Hep 3B2 [6]): 100%
- Activity (Hep 3B2 [7]): Active
- Activity (Hep 3B2 [8]): Active
- Activity (Hep 3B2 [9]): Active
- Activity (Hep 3B2 [10]): Active
